For 58 compounds, IC50 and ED50 results are on record in ChEMBL document CHEMBL3228032, “Aryloxyalkyloxy- and aralkyloxy-4-hydroxy-3-nitrocoumarins which inhibit histamine release in the rat and also antagonize the effects of a slow reacting substance of anaphylaxis” (J Med Chem, 1979).

One assay concerns Ileum. The experiment in a line: Antagonism of slow reacting substance of anaphylaxis-induced effect in guinea pig ileum. The note with it: Cavia porcellus. It is filed as functional, tissue-based. In outline:
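SRS-A standard: heated supernatant of pooled rat peritoneal fluid taken 5 min after antigen challenge in passive peritoneal anaphylaxis. Assayed on isolated terminal guinea pig ileum in 4 mL Tyrode's with atropine 5 × 10⁻⁷ M and mepyramine maleate 10⁻⁶ M. Antagonist in water added 30 s before a submaximal SRS-A dose. At least three concentrations, more than one ileum. Bath concentration for 50% inhibition taken from log concentration-inhibition curve, by eye or best-fit line with 95% confidence limits.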
One may read the IC50 as the concentration that inhibits the measured activity by half. Read a low IC50 as higher potency. For `CCCc1c(OCC(O)COc2ccc3c(O)c([N+](=O)[O-])c(=O)oc3c2)ccc(C(C)=O)c1O` (stereo unspecified), the IC50 was determined as 0.08 µM.
`O=c1oc2cccc(OCCCCOc3ccccc3)c2c(O)c1[N+](=O)[O-]` came in with an IC50 of over 10 µM.
Same read-out and setting: in the case of `CCCc1ccccc1OCC(O)COc1ccc2c(O)c([N+](=O)[O-])c(=O)oc2c1` (stereo unspecified) it was 0.11 µM.
On the same count and under the same terms, in the case of `CCCc1c(OCC(O)COc2ccc3c(O)c([N+](=O)[O-])c(=O)oc3c2CC)ccc(C(C)=O)c1O` (stereo unspecified) it was 0.05 µM.
Still for that read-out and setting: in the case of `O=c1oc2cc(OCCOc3ccccc3)ccc2c(O)c1[N+](=O)[O-]` it was over 10 µM; in that of `CCc1ccccc1OCC(O)COc1ccc2c(O)c([N+](=O)[O-])c(=O)oc2c1` (stereo unspecified), 2.7 µM; in that of `CC(=O)c1ccc(OCC(O)COc2ccc3c(O)c([N+](=O)[O-])c(=O)oc3c2)c(C)c1O` (stereo unspecified), 0.5 µM.
`CC(=O)c1ccc(OCC(O)COc2ccc3c(O)c([N+](=O)[O-])c(=O)oc3c2)cc1O` (stereo unspecified) registered an IC50 of over 20 µM.
The same measure, in the same setting: the value for `CCCc1c(OCC(O)COc2ccc3c(O)c([N+](=O)[O-])c(=O)oc3c2C)ccc(C(C)=O)c1O` (stereo unspecified) was 0.025 µM; that for `O=c1oc2ccc(OCCCCCOc3ccccc3)cc2c(O)c1[N+](=O)[O-]` was 2 µM.
The same measure, in the same setting: in the case of `O=c1oc2cc(OCCCCCOc3ccccc3)ccc2c(O)c1[N+](=O)[O-]` it was 8.4 µM; in that of `Cc1ccc(OCCCOc2ccc3c(O)c([N+](=O)[O-])c(=O)oc3c2)cc1`, 4.5 µM.
The compound `O=c1oc2ccc(OCCOc3ccccc3)cc2c(O)c1[N+](=O)[O-]` showed an IC50 of 17 µM.
Compound `CCCc1c(OCC(O)COc2ccc3c(O)c([N+](=O)[O-])c(=O)oc3c2CCC)ccc(C(C)=O)c1O` (stereo unspecified) gave an IC50 of 0.2 µM.
The same measure, in the same setting: the value for `CCCc1c(OCCCOc2ccc3c(O)c([N+](=O)[O-])c(=O)oc3c2)ccc(C(C)=O)c1O` was 0.1 µM.
For `O=c1oc2cc(OCC(O)COc3ccccc3)ccc2c(O)c1[N+](=O)[O-]` (stereo unspecified), the IC50 worked out at 12 µM.
The same measure, in the same setting: in the case of `Cc1ccc(CCCCOc2ccc3c(O)c([N+](=O)[O-])c(=O)oc3c2)cc1` it was 2.5 µM; in that of `O=C(O)c1ccc(OCC(O)COc2ccc3c(O)c([N+](=O)[O-])c(=O)oc3c2)cc1` (stereo unspecified), over 10 µM; in that of `O=c1oc2ccc(OCCCOc3ccccc3)cc2c(O)c1[N+](=O)[O-]`, 2.3 µM.
Same read-out and setting: the value for `CCCc1c(OCC(O)COc2ccc3c(O)c([N+](=O)[O-])c(=O)oc3c2)ccc(C(=O)CC)c1O` (stereo unspecified) was 0.15 µM.
Compound `O=c1oc2cc(OCCCCc3ccccc3)ccc2c(O)c1[N+](=O)[O-]` showed an IC50 of 4.5 µM.
Regarding `O=c1oc2cc(OCCc3ccccc3)ccc2c(O)c1[N+](=O)[O-]`, the IC50 amounted to 4.4 µM.
Regarding `CC(=O)c1ccc(OCCCOc2ccc3c(O)c([N+](=O)[O-])c(=O)oc3c2)cc1`, the IC50 stood at 6.1 µM.
Consider `CC(C)c1ccccc1OCC(O)COc1ccc2c(O)c([N+](=O)[O-])c(=O)oc2c1` (stereo unspecified), for which half-maximal inhibition (IC50) was put at 0.16 µM.
On the same count and under the same terms, the value for `O=c1oc2c(OCCCOc3ccccc3)cccc2c(O)c1[N+](=O)[O-]` was over 20 µM.
On the same count and under the same terms, the value for `CCCc1cc(C(C)=O)ccc1OCC(O)COc1ccc2c(O)c([N+](=O)[O-])c(=O)oc2c1` (stereo unspecified) was 0.7 µM.
The same measure, in the same setting: in the case of `O=c1oc2ccc(OCCc3ccccc3)cc2c(O)c1[N+](=O)[O-]` it was 18 µM; in that of `O=c1oc2cc(OCCCCCCOc3ccccc3)ccc2c(O)c1[N+](=O)[O-]`, over 20 µM; in that of `CCCc1c(OCC(O)COc2ccc3c(=O)cc(C(=O)O)oc3c2CCC)ccc(C(C)=O)c1O` (stereo unspecified) [FPL-55712], 0.17 µM.
`O=c1oc2ccc(OCc3ccccc3)cc2c(O)c1[N+](=O)[O-]`: the IC50 is 22 µM.
In the case of `O=c1oc2cc(OCCCOc3ccc(F)cc3)ccc2c(O)c1[N+](=O)[O-]`, half-maximal inhibition (IC50) required 1 µM.
The compound `O=c1oc2cc(OCCCc3ccccc3)ccc2c(O)c1[N+](=O)[O-]` displayed an IC50 of 7.8 µM.
The same measure, in the same setting: the value for `O=c1oc2cc(OCCCOc3ccc(-c4ccccc4)cc3)ccc2c(O)c1[N+](=O)[O-]` was over 20 µM; that for `O=c1oc2ccc(OCCCc3ccccc3)cc2c(O)c1[N+](=O)[O-]` was 5.5 µM; that for `CCCc1c(OCCCOc2ccccc2)ccc2c(O)c([N+](=O)[O-])c(=O)oc12` was 0.54 µM.
The same measure, in the same setting: the value for `O=c1oc2ccc(OCCCCCCOc3ccccc3)cc2c(O)c1[N+](=O)[O-]` was 0.78 µM.
On the same count and under the same terms, in the case of `O=c1oc2cc(OCCCCOc3ccccc3)ccc2c(O)c1[N+](=O)[O-]` it was 3.6 µM; in that of `O=c1oc2cccc(OCCCc3ccccc3)c2c(O)c1[N+](=O)[O-]`, over 20 µM; in that of `COc1ccc(OCCCOc2ccc3c(O)c([N+](=O)[O-])c(=O)oc3c2)cc1`, over 4 µM.
Compound `N#Cc1ccc(OCCCOc2ccc3c(O)c([N+](=O)[O-])c(=O)oc3c2)cc1` gave an IC50 of over 10 µM.
Still for that read-out and setting: in the case of `O=c1oc2cc(OCCCOc3ccc(Cl)cc3)ccc2c(O)c1[N+](=O)[O-]` it was 4 µM.
The compound `O=c1oc2cccc(OCCCOc3ccccc3)c2c(O)c1[N+](=O)[O-]` yielded an IC50 of 18 µM.
For the compound `CCc1cc(C(C)=O)c(O)cc1OCC(O)COc1ccc2c(O)c([N+](=O)[O-])c(=O)oc2c1` (stereo unspecified), the midpoint of inhibition, the IC50, lay at 3.5 µM.
Same read-out and setting: the value for `O=C(O)c1ccc(OCCCOc2ccc3c(O)c([N+](=O)[O-])c(=O)oc3c2)cc1` was over 20 µM; that for `O=c1oc2cc(OCc3ccccc3)ccc2c(O)c1[N+](=O)[O-]` was 1.5 µM; that for `O=c1oc2cc(OCCCOc3ccc4c(c3)CCCC4)ccc2c(O)c1[N+](=O)[O-]` was over 2 µM.
The compound `Cc1cccc(OCCCOc2ccc3c(O)c([N+](=O)[O-])c(=O)oc3c2)c1` came in with an IC50 of 4.4 µM.
Same read-out and setting: the value for `CCc1cc2c(O)c([N+](=O)[O-])c(=O)oc2cc1OCCCOc1ccccc1` was over 10 µM.
With `O=c1oc2cc(OCCCOc3ccccc3)ccc2c(O)c1[N+](=O)[O-]`, half-maximal inhibition (IC50) was put at 1.6 µM.
Still for that read-out and setting: in the case of `Cc1ccccc1OCCCOc1ccc2c(O)c([N+](=O)[O-])c(=O)oc2c1` it was 0.59 µM; in that of `Cc1ccc(OCCCOc2ccc3c(O)c([N+](=O)[O-])c(=O)oc3c2)c([N+](=O)[O-])c1`, over 10 µM; in that of `O=c1oc2cc(OCCCCc3ccc(Cl)cc3)ccc2c(O)c1[N+](=O)[O-]`, 3.8 µM.
Regarding `CCCc1c(O)c(C(C)=O)cc([N+](=O)[O-])c1OCC(O)COc1ccc2c(O)c([N+](=O)[O-])c(=O)oc2c1C` (stereo unspecified), it took 1.6 µM to reach half-maximal inhibition (IC50).
As for `CC(=O)c1ccc(OCCCOc2ccc3c(O)c([N+](=O)[O-])c(=O)oc3c2)cc1O`, the half-maximal inhibitory concentration (IC50) turned out to be 2.8 µM.
On the same count and under the same terms, in the case of `COC(=O)c1ccc(OCCCOc2ccc3c(O)c([N+](=O)[O-])c(=O)oc3c2)cc1` it was over 10 µM; in that of `CCCc1cc(F)ccc1OCC(O)COc1ccc2c(O)c([N+](=O)[O-])c(=O)oc2c1` (stereo unspecified), 0.14 µM; in that of `Cc1cc(OCCCOc2ccccc2)cc2oc(=O)c([N+](=O)[O-])c(O)c12`, 5.2 µM.

For the next assay, the system named is Rattus norvegicus. Put plainly: Antiallergic activity against ip dosed passive peritoneal anaphylaxis rat model assessed as inhibition of histamine release in peritoneal fluid administered 30s prior to ovalbumin challenge measured per rat after 5 mins.
Conditions: not given
It is filed as functional. In outline:
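Rat anti-ovalbumin antiserum raised with Bordetella pertussis vaccine adjuvant; rats given 2 mL of 1:5 antiserum ip. 2 h later, Pontamine Sky Blue iv, then compound in 1 mL saline ip (saline controls), groups of 5–7, randomized. Challenge 30 s later ip with 5 mL Tyrode containing heparin 50 μg/mL and ovalbumin 0.4 mg/mL. Peritoneal fluid collected at 5 min for histamine. Dose reducing histamine to 50% of controls from log dose-response line, 95% confidence limits.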
On to `CCCc1c(OCC(O)COc2ccc3c(O)c([N+](=O)[O-])c(=O)oc3c2)ccc(C(C)=O)c1O` (stereo unspecified), for which the ED50 is 6.5 ×10⁻¹⁰ M.
Consider `CCCc1ccccc1OCC(O)COc1ccc2c(O)c([N+](=O)[O-])c(=O)oc2c1` (stereo unspecified), for which the ED50 was 1.1 nM.
As for `O=C([O-])c1cc(=O)c2c(OCC(O)COc3cccc4oc(C(=O)[O-])cc(=O)c34)cccc2o1.[Na+].[Na+]` [CROMOLYN SODIUM], the ED50 amounted to 5.2 nM.
On the same count and under the same terms, the value for `CCCc1c(OCC(O)COc2ccc3c(O)c([N+](=O)[O-])c(=O)oc3c2C)ccc(C(C)=O)c1O` (stereo unspecified) was 2.4 nM; that for `CCCc1c(OCC(O)COc2ccc3c(O)c([N+](=O)[O-])c(=O)oc3c2CCC)ccc(C(C)=O)c1O` (stereo unspecified) was 6.2 ×10⁻¹⁰ M; that for `CCCc1c(OCCCOc2ccc3c(O)c([N+](=O)[O-])c(=O)oc3c2)ccc(C(C)=O)c1O` was 4.8 nM.
With `CCCc1c(OCC(O)COc2ccc3c(=O)cc(C(=O)O)oc3c2CCC)ccc(C(C)=O)c1O` (stereo unspecified) [FPL-55712], the ED50 is listed as 3.2 ×10⁻⁸ M.
As to `O=c1oc2cc(OCCCOc3ccccc3)ccc2c(O)c1[N+](=O)[O-]`, the ED50 was 2.1 nM.
For the compound `CCCc1cc(F)ccc1OCC(O)COc1ccc2c(O)c([N+](=O)[O-])c(=O)oc2c1` (stereo unspecified), the ED50 amounted to 1.7 nM.
